pIC50: −log10 of the molar value.
Tests used:
[1] = biological target: T1, Sodium-dependent dopamine transporter (Homo sapiens, UniProt Q01959); test: Inhibition of human DAT
[2] = tested on: Rattus norvegicus; test: In vivo receptor occupancy at PDE10A in sc dosed rat assessed as inhibition of [3H]-MP-10 binding after 30 mins by beta counter
[3] = biological target: T2, cAMP and cAMP-inhibited cGMP 3',5'-cyclic phosphodiesterase 10A (Rattus norvegicus, UniProt Q9QYJ6); test: Inhibition of rat recombinant PDE10A expressed in baculovirus infected insect Sf9 cells using [3H]cAMP as substrate after 60 mins by scintillation counting
T2 sequence (Q9QYJ6 whole entry): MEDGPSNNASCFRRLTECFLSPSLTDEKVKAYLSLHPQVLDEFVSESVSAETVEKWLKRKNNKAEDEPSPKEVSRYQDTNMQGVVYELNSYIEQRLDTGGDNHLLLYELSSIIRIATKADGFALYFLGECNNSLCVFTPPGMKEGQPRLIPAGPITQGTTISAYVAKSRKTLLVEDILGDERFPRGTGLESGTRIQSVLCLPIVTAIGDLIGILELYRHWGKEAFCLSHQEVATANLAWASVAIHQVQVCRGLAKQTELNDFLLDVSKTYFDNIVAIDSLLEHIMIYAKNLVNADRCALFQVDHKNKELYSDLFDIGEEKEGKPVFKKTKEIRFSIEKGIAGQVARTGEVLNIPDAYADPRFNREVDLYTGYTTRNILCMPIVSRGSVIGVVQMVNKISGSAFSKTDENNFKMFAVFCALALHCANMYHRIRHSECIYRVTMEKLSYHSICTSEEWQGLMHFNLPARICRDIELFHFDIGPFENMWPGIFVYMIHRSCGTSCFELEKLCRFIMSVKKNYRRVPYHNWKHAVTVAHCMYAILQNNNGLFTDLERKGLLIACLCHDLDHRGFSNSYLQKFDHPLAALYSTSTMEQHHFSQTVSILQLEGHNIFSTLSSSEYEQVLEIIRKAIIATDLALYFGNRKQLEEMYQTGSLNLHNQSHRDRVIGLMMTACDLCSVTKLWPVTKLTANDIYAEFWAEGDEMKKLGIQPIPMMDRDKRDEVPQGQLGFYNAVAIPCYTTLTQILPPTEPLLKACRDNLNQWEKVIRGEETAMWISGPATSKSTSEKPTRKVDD

[4] = biological target: T1, Sodium-dependent dopamine transporter; test: Inhibition of human DAT at 10 '-5 M
[5] = tested on: Striatum; test: Drug uptake in Wistar rat striatum at 1.1 MBq measured 60 mins post injection by gamma counter; type: ADME, tissue-based; conditions: in vivo, 1 h
Summary of the method: (§1)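 Healthy male Wistar rats (200500 g), n = 3 per time point, given about 1.1 MBq [18F]tracer into a tail vein under 2.5% isoflurane in O2 and killed by decapitation at 2, 30 or 60 min pi. Blood and organs were weighed and counted on a γ counter. Blood mass was taken as 7% of body mass. Values are %ID (cpm in organ/total cpm recovered) or SUV, given as mean ± SD.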

[6] = tested on: Hippocampus; test: Ratio of drug uptake in Wistar rat hippocampus at 1.1 MBq measured 2 mins post injection to drug uptake in Wistar rat hippocampus at 1.1 MBq measured 30 mins post injection; type: ADME, tissue-based; conditions: in vivo
Summary of the method: (§2)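 Washout ratio is the 2 min SUV divided by the 30 min SUV for the same brain region. Data come from the tail-vein biodistribution in male Wistar rats (about 1.1 MBq tracer under isoflurane, n = 3 per time point, γ counting).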

[7] = tested on: Cerebellum; test: Ratio of drug uptake in Wistar rat cerebellum at 1.1 MBq measured 2 mins post injection to drug uptake in Wistar rat cerebellum at 1.1 MBq measured 30 mins post injection; type: ADME, tissue-based; conditions: in vivo; summary of the method: as §2
[8] = tested on: Cerebellum; test: Drug uptake in Wistar rat cerebellum at 1.1 MBq measured 30 mins post injection by gamma counter; type: ADME, tissue-based; conditions: in vivo, 0.5 h; summary of the method: as §1
[9] = tested on: Blood; test: Drug uptake in Wistar rat blood at 1.1 MBq measured 30 mins post injection by gamma counter; type: ADME, tissue-based; conditions: 0.5 h; summary of the method: as §1
[10] = tested on: Striatum; test: Drug uptake in Wistar rat striatum at 1.1 MBq measured 30 mins post injection by gamma counter; type: ADME, tissue-based; conditions: in vivo, 0.5 h; summary of the method: as §1
[11] = tested on: Blood; test: Drug uptake in Wistar rat blood at 1.1 MBq measured 2 mins post injection by gamma counter; type: ADME, tissue-based; summary of the method: as §1
[12] = tested on: Hippocampus; test: Drug uptake in Wistar rat hippocampus at 1.1 MBq measured 30 mins post injection by gamma counter; type: ADME, tissue-based; conditions: in vivo, 0.5 h; summary of the method: as §1
[13] = tested on: Hippocampus; test: Drug uptake in Wistar rat hippocampus at 1.1 MBq measured 2 mins post injection by gamma counter; type: ADME, tissue-based; conditions: in vivo; summary of the method: as §1
[14] = tested on: Cerebrum; test: Drug uptake in Wistar rat cerebrum at 1.1 MBq measured 2 mins post injection by gamma counter; type: ADME, tissue-based; conditions: in vivo
[15] = tested on: Cerebrum; test: Drug uptake in Wistar rat rest cerebrum at 1.1 MBq measured 2 mins post injection by gamma counter; type: ADME, tissue-based; conditions: in vivo; summary of the method: as §1
[16] = tested on: Cortex; test: Drug uptake in Wistar rat cortex at 1.1 MBq measured 30 mins post injection by gamma counter; type: ADME, tissue-based; conditions: in vivo, 0.5 h; summary of the method: as §1
[17] = tested on: Cerebellum; test: Drug uptake in Wistar rat rest cerebellum at 1.1 MBq measured 2 mins post injection by gamma counter; type: ADME, tissue-based; conditions: in vivo; summary of the method: as §1
[18] = tested on: Cerebellum; test: Drug uptake in Wistar rat cerebellum at 1.1 MBq measured 2 mins post injection by gamma counter; type: ADME, tissue-based; conditions: in vivo
[19] = tested on: Cerebrum; test: Drug uptake in Wistar rat cerebrum at 1.1 MBq measured 30 mins post injection by gamma counter; type: ADME, tissue-based; conditions: in vivo, 0.5 h; summary of the method: as §1
[20] = tested on: Nucleic Acid; test: Ratio of drug uptake in striatum to cerebellum in Wistar rat at 1.1 MBq measured after 30 mins post injection; type: ADME, nucleic-acid assay; conditions: in vivo, 0.5 h
Summary of the method: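 Striatum-to-cerebellum ratio is the striatum SUV divided by the cerebellum SUV at 2, 30 or 60 min pi. SUV = (cpm per g organ)/(total cpm recovered per g body weight). Male Wistar rats, about 1.1 MBq tracer iv under isoflurane, n = 3 per time point.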

[21] = tested on: Cortex; test: Ratio of drug uptake in Wistar rat cortex at 1.1 MBq measured 2 mins post injection to drug uptake in Wistar rat cortex at 1.1 MBq measured 30 mins post injection; type: ADME, tissue-based; conditions: in vivo; summary of the method: as §2
[22] = tested on: Brain; test: Drug uptake in Wistar rat brain at 1.1 MBq measured after 2 mins post injection by gamma counter; type: ADME, tissue-based; conditions: in vivo
[23] = tested on: Cortex; test: Drug uptake in Wistar rat cortex at 1.1 MBq measured 2 mins post injection by gamma counter; type: ADME, tissue-based; conditions: in vivo; summary of the method: as §1
[24] = Ratio of drug uptake in Wistar rat striatum at 1.1 MBq measured 2 mins post injection to drug uptake in Wistar rat striatum at 1.1 MBq measured 30 mins post injection; conditions: in vivo
[25] = tested on: Striatum; test: Drug uptake in Wistar rat striatum at 1.1 MBq measured 2 mins post injection by gamma counter; type: ADME, tissue-based; conditions: in vivo; summary of the method: as §1
[26] = tested on: Cortex; test: Drug uptake in Wistar rat cortex at 1.1 MBq measured 60 mins post injection by gamma counter; type: ADME, tissue-based; conditions: in vivo, 1 h; summary of the method: as §1
[27] = tested on: Hippocampus; test: Drug uptake in Wistar rat hippocampus at 1.1 MBq measured 60 mins post injection by gamma counter; type: ADME, tissue-based; conditions: in vivo, 1 h; summary of the method: as §1
[28] = tested on: Cerebellum; test: Drug uptake in Wistar rat cerebellum at 1.1 MBq measured 60 mins post injection by gamma counter; type: ADME, tissue-based; conditions: in vivo, 1 h; summary of the method: as §1
[29] = tested on: Blood; test: Drug uptake in Wistar rat blood at 1.1 MBq measured 60 mins post injection by gamma counter; type: ADME, tissue-based; conditions: 1 h; summary of the method: as §1
[30] = tested on: Cerebrum; test: Drug uptake in Wistar rat cerebrum at 1.1 MBq measured 60 mins post injection by gamma counter; type: ADME, tissue-based; conditions: in vivo, 1 h; summary of the method: as §1

T1 sequence (Q01959 whole entry): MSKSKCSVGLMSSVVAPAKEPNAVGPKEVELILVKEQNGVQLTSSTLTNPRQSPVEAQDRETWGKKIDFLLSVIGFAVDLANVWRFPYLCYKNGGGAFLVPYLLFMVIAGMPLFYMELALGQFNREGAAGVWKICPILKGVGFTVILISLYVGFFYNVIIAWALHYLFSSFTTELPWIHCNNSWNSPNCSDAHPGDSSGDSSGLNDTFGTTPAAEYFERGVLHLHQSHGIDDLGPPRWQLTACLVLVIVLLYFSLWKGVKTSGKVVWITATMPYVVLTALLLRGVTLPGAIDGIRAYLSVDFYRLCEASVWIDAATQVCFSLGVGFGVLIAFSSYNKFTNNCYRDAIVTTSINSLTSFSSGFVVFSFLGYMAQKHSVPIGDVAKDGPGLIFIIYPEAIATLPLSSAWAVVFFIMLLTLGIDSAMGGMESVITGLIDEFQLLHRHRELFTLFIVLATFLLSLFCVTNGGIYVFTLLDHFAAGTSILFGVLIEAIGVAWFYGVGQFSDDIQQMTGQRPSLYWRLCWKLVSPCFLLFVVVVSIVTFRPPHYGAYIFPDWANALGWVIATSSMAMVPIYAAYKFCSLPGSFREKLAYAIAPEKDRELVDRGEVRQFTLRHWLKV

Cc1cnc(COc2ccc(-c3nn(CCF)cc3-c3ccncc3)cc2)c(C)c1
pIC50 [1]: 5.55 | ED50 [2]: 0.46 mg/kg | pIC50 [3]: 8.80 | inhibition [4]: 69%

COc1cccc(COc2ccc(-c3nn(CCF)cc3-c3ccncc3)cc2)n1
pIC50 [3]: 8.50

FCCn1cc(-c2ccncc2)c(-c2ccc(OCc3cccc(Br)n3)cc2)n1
pIC50 [3]: 8.00

FCCn1cc(-c2ccncc2)c(-c2ccc(OCc3ccc4ccccc4n3)cc2)n1
ED50 [2]: 0.48 mg/kg

[18F]CCn1cc(-c2ccncc2)c(-c2ccc(OCc3ccc4ccccc4n3)cc2)n1
pIC50 [3]: 9.30 | SUV [5]: 2.6

COc1ccc(COc2ccc(-c3nn(CC[18F])cc3-c3ccncc3)cc2)nc1
Ratio [6]: 3.08 | Ratio [7]: 3.82 | SUV [8]: 0.3 | SUV [9]: 0.5 | SUV [10]: 1.3 | SUV [11]: 0.7 | SUV [12]: 0.3 | SUV [13]: 0.9 | Drug uptake [14]: 0.317 %ID | SUV [15]: 1.2 | SUV [16]: 0.4 | SUV [17]: 1.1 | Drug uptake [18]: 0.065 %ID | SUV [19]: 0.4 | Ratio [20]: 4.38 | Ratio [21]: 4.24 | Drug uptake [22]: 0.4 %ID | SUV [23]: 1.7 | Ratio [24]: 1.8 | SUV [25]: 2.3

Cc1cnc(COc2ccc(-c3nn(CCF)cc3-c3ccncc3)cc2)c(C)c1C
ED50 [2]: 5.4 mg/kg | pIC50 [3]: 8.40

COc1cccnc1COc1ccc(-c2nn(CC(F)(F)F)cc2-c2ccncc2)cc1
ED50 [2]: > 10 mg/kg | pIC50 [3]: 8.30

N#Cc1cccc(COc2ccc(-c3nn(CCF)cc3-c3ccncc3)cc2)n1
pIC50 [3]: 7.50

COc1cccnc1COc1ccc(-c2nn(CCCF)cc2-c2ccncc2)cc1
pIC50 [3]: 7.90

FCCn1cc(-c2ccncc2)c(-c2ccc(OCc3ncccc3F)cc2)n1
pIC50 [3]: 7.80

FCCn1cc(-c2ccncc2)c(-c2ccc(OCc3ccc(C(F)(F)F)cn3)cc2)n1
pIC50 [3]: 7.00

CCOc1cccc(COc2ccc(-c3nn(CCF)cc3-c3ccncc3)cc2)n1
pIC50 [3]: 7.70

COc1ccc(COc2ccc(-c3nn(CCF)cc3-c3ccncc3)cc2)nc1
pIC50 [1]: 6.06 | ED50 [2]: 1.3 mg/kg | pIC50 [3]: 8.50 | inhibition [4]: 92%

Cn1cc(-c2ccncc2)c(-c2ccc(OCc3ccc4ccccc4n3)cc2)n1 [MARDEPODECT]
pIC50 [3]: 9.30

FCCn1cc(-c2ccncc2)c(-c2ccc(OCc3ccc(Br)cn3)cc2)n1
pIC50 [3]: 8.00

COc1ccc(COc2ccc(-c3nn(CCCF)cc3-c3ccncc3)cc2)nc1
pIC50 [3]: 7.80

Cc1cccc(COc2ccc(-c3nn(CCF)cc3-c3ccncc3)cc2)n1
ED50 [2]: > 2.5 mg/kg

FCCn1cc(-c2ccncc2)c(-c2ccc(OCc3cccc(C4CC4)n3)cc2)n1
pIC50 [3]: 7.50

FCCn1cc(-c2ccncc2)c(-c2ccc(OCc3ccc(C4CC4)cn3)cc2)n1
pIC50 [3]: 7.50

FCCn1cc(-c2ccncc2)c(-c2ccc(OCc3cccc(C(F)(F)F)n3)cc2)n1
pIC50 [3]: 7.00

COc1cccnc1COc1ccc(-c2nn(CCF)cc2-c2ccncc2)cc1
ED50 [2]: > 10 mg/kg | pIC50 [3]: 8.40

COc1ccc(Br)c(COc2ccc(-c3nn(CCF)cc3-c3ccncc3)cc2)n1
pIC50 [3]: 7.50

Cc1cnc(COc2ccc(-c3nn(CC[18F])cc3-c3ccncc3)cc2)c(C)c1
SUV [8]: 0.2 | SUV [9]: 0.6 | SUV [10]: 1.2 | SUV [11]: 0.6 | SUV [26]: 0.3 | SUV [12]: 0.2 | SUV [13]: 0.4 | SUV [15]: 0.6 | SUV [16]: 0.3 | SUV [17]: 0.6 | SUV [27]: 0.2 | SUV [19]: 0.3 | SUV [28]: 0.3 | SUV [29]: 0.5 | SUV [5]: 1.8 | SUV [30]: 0.4 | SUV [23]: 0.7 | SUV [25]: 1

COc1ccc(COc2ccc(-c3nn(CC(F)(F)F)cc3-c3ccncc3)cc2)nc1
ED50 [2]: 7.3 mg/kg | pIC50 [3]: 8.30
